What was measured:
Mus musculus [1] = assay: Toxicity against mouse L1210 Leukemia as number of animals survived/number of animals treated at the Optimal dose of 100 mg/kg; 6/6, dose range ip 200-12.5 mg/kg; format: functional; conditions: route intraperitoneal
Mus musculus [2] = assay: Animal weight difference at the Optimal dose of 100 mg/kg against mouse L1210 Leukemia; dose range ip 200-12.5 mg/kg; format: functional; conditions: route intraperitoneal
Mus musculus [3] = assay: Tested for cures, represents a 30-day survival, ratio of treated and control was reported; dose range ip 200-12.5 mg/kg; format: functional
Mus musculus [4] = assay: Tested for cures, represents a 30-day survival, ratio of treated and control against Ependymoblastoma Tumor was reported; dose range 16-2 mg/kg; format: functional
How it was run: (§1)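 Mouse ependymoblastoma implanted intracerebrally to test CNS antitumour activity. Groups of 10 mice were dosed on days 1-5 over the stated dose range. Toxicity is scored as survivors on day 5 after the first injection. Activity is given as % T/C at the optimum dose, and a cure is defined as 30-day survival.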

Mus musculus [5] = assay: Animal weight difference at the Optimal dose of 16.0 mg/kg against Ependymoblastoma Tumor; dose range 16-2 mg/kg
Mus musculus [6] = assay: Toxicity against Ependymoblastoma Tumor number of animals survived/number of animals treated at the Optimal dose of 16.0 mg/kg; dose range 16-2 mg/kg
Mus musculus [7] = assay: Toxicity against mouse L1210 Leukemia as number of animals survived/number of animals treated at the Optimal dose of 25 mg/kg; 6/6, dose range ip 50-6.25 mg/kg.; conditions: route intraperitoneal
Mus musculus [8] = assay: Tested for cures, represents a 30-day survival, ratio of treated and control against Ependymoblastoma Tumor was reported; dose range 12-0.75 mg/kg; format: functional; how it was run: as §1
Mus musculus [9] = assay: Tested for cures, represents a 30-day survival, ratio of treated and control was reported; dose range ip 50-6.25 mg/kg; format: functional
Mus musculus [10] = assay: Animal weight difference at the Optimal dose of 25 mg/kg against mouse L1210 Leukemia; dose range ip 50-6.25 mg/kg; conditions: route intraperitoneal
Mus musculus [11] = assay: Toxicity against Ependymoblastoma Tumor number of animals survived/number of animals treated at the Optimal dose of 12.0 mg/kg; dose range 12-0.75 mg/kg; format: functional; how it was run: as §1
Mus musculus [12] = assay: Animal weight difference at the Optimal dose of 12.0 mg/kg against Ependymoblastoma Tumor; dose range 12-0.75 mg/kg; format: functional
Mus musculus [13] = assay: Toxicity against mouse L1210 Leukemia as number of animals survived/number of animals treated at the Optimal dose of 200 mg/kg; 6/6, dose range ip 200-12.5 mg/kg.; format: functional; conditions: route intraperitoneal
Mus musculus [14] = assay: Toxicity against mouse L1210 Leukemia as number of animals survived/number of animals treated at the Optimal dose of 50 mg/kg; 6/6, dose range ip 400-12.5 mg/kg.; format: functional; conditions: route intraperitoneal
Mus musculus [15] = assay: Animal weight difference at the Optimal dose of 50 mg/kg against mouse L1210 Leukemia; dose range ip 400-12.5 mg/kg.; conditions: route intraperitoneal
Mus musculus [16] = assay: Tested for cures, represents a 30-day survival, ratio of treated and control was reported; dose range ip 400-12.5 mg/kg.; format: functional
Mus musculus [17] = assay: Animal weight difference at the Optimal dose of 200 mg/kg against mouse L1210 Leukemia; dose range ip 400-12.5 mg/kg; format: functional; conditions: route intraperitoneal
Mus musculus [18] = assay: Toxicity against mouse L1210 Leukemia as number of animals survived/number of animals treated at the Optimal dose of 200 mg/kg; 5/6, dose range ip 400-12.5 mg/kg.; format: functional; conditions: route intraperitoneal
[19] = test system: L1210 leukemia (Mus musculus); assay: Tested for cures, represents a 30-day survival, ratio of treated and control against L1210 leukemia was reported; dose range ip 400-12.5 mg/kg

## CN(N=O)C(=O)Nc1ccc(C2CC(=O)N(C)C2=O)cc1 (stereo unspecified)
Mus musculus [1]
  Ratio: 6
Mus musculus [2]
  T-C: -1.2 g
Mus musculus [3]
  T/C: 127%

## O=NN(CCCl)C(=O)NCCCl [CARMUSTINE]
Mus musculus [4]
  T/C: 300%
Mus musculus [5]
  T-C: -3.4 g
Mus musculus [6]
  Ratio: 10

## CN1C(=O)CC(c2ccc(NC(=O)N(CCCl)N=O)cc2)C1=O (stereo unspecified)
Mus musculus [7]
  Ratio: 6
Mus musculus [8]
  T/C: 240%
Mus musculus [9]
  T/C: 196%
Mus musculus [10]
  T-C: -4.6 g
Mus musculus [11]
  Ratio: 9
Mus musculus [12]
  T-C: -3.8 g

## CCN(N=O)C(=O)Nc1ccc(C2CC(=O)N(C)C2=O)cc1 (stereo unspecified)
Mus musculus [2]
  T-C: -3.8 g
Mus musculus [13]
  Ratio: 6
Mus musculus [3]
  T/C: 126%

## CCCN(N=O)C(=O)Nc1ccc(C2CC(=O)N(C)C2=O)cc1 (stereo unspecified)
Mus musculus [14]
  Ratio: 6
Mus musculus [15]
  T-C: 0.8 g
Mus musculus [16]
  T/C: 109%

## CCCCN(N=O)C(=O)Nc1ccc(C2CC(=O)N(C)C2=O)cc1 (stereo unspecified)
Mus musculus [17]
  T-C: -2.8 g
Mus musculus [18]
  Ratio: 5
[19]
  T/C: 120%

— ChEMBL document CHEMBL1121412, “Synthesis and anticancer activity of nitrosourea derivatives of phensuximide” (1980)
